Columns and labels:
[1] = tested on: BT-20; experiment: Cytotoxicity against human breast carcinoma, BT20 cells; assay type: functional, cell-based
Summary of the method: (§1)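 Dose-response proliferation assay over 0.16 to 20 µM (final) in tissue-culture plates. Cells were incubated 72 h at 37 °C in 5% CO2, and inhibition was read as Alamar Blue conversion by fluorescence at excitation/emission 544/590 nm.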

[2] = tested on: HCT-15; experiment: Cytotoxicity against human colon carcinoma, HCT15 cells; assay type: functional, cell-based; summary of the method: as §1
[3] = tested on: MES-SA/Dx5; experiment: Cytotoxicity against human uterine sarcoma, MES-SA-Dx5 cells derived from MES-SA; assay type: functional, cell-based; summary of the method: as §1
[4] = tested on: A-375; experiment: Cytotoxicity against human melanoma, A375 cells; assay type: functional, cell-based; summary of the method: as §1
[5] = tested on: KHOS/NP; experiment: Cytotoxicity against human osteosarcoma, KHOS-NP cells; assay type: functional, cell-based; summary of the method: as §1
[6] = tested on: HepG2; experiment: Cytotoxicity against human hepatoma, HEPG2 cells; assay type: functional, cell-based; summary of the method: as §1
[7] = tested on: A-431; experiment: Cytotoxicity against human epidermoid carcinoma, A431 cells; assay type: functional, cell-based; summary of the method: as §1
[8] = tested on: MES-SA; experiment: Cytotoxicity against human uterine sarcoma, MES-SA cells; assay type: functional, cell-based; summary of the method: as §1
[9] = tested on: HEK293; experiment: Cytotoxicity against HEK293 cells; assay type: functional, cell-based; conditions: Homo sapiens; summary of the method: as §1
[10] = tested on: MAT-Ly-Lu; experiment: Cytotoxicity against rat prostate carcinoma, MatLyLu cells; assay type: functional, cell-based; summary of the method: as §1
[11] = tested on: Ramos; experiment: Cytotoxicity against human Burkitt lymphoma, RAMOS cells; assay type: functional, cell-based; summary of the method: as §1
[12] = organism: Rattus norvegicus; experiment: Inhibition of blood vessel growth in rat aorta at 0.1 ug/mL; assay type: functional
Summary of the method: (§2)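 In vitro angiogenesis assay using rat aorta blood vessel fragments, with compounds dissolved in DMSO. The read-out is percent inhibition of blood vessel growth at each fixed test concentration.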

[13] = organism: Rattus norvegicus; experiment: Inhibition of blood vessel growth in rat aorta at 10 ug/mL; assay type: functional; summary of the method: as §2
[14] = tested on: A549; experiment: Cytotoxicity against human lung carcinoma, A549 cells; assay type: functional, cell-based; summary of the method: as §1
[15] = tested on: CTLL; experiment: Cytotoxicity against murine cytotoxic T cells, CTLL2; assay type: functional, cell-based; conditions: Mus musculus; summary of the method: as §1
[16] = tested on: Daudi; experiment: Cytotoxicity against human Burkitt lymphoma, DAUDI cells; assay type: functional, cell-based; summary of the method: as §1
[17] = tested on: HT-1376; experiment: Cytotoxicity against human bladder carcinoma, HT1376 cells; assay type: functional, cell-based; summary of the method: as §1
[18] = organism: Rattus norvegicus; experiment: Inhibition of blood vessel growth in rat aorta at 100 ug/mL; assay type: functional; summary of the method: as §2
[19] = organism: Rattus norvegicus; experiment: Inhibition of blood vessel growth in rat aorta at 1 ug/mL; assay type: functional; summary of the method: as §2
[20] = tested on: BUD-8; experiment: Cytotoxicity against human fibroblast, BUD8 cells; assay type: functional, cell-based; summary of the method: as §1
[21] = tested on: PA-1; experiment: Cytotoxicity against human ovarian teratocarcinoma, PA1 cells; assay type: functional, cell-based; summary of the method: as §1
[22] = tested on: TF-1; experiment: Cytotoxicity against human erythroleukemia TF1 cells; assay type: functional, cell-based; summary of the method: as §1
[23] = tested on: MCF7; experiment: Cytotoxicity against human breast carcinoma, MCF7 cells; assay type: functional, cell-based; summary of the method: as §1

Row | Structure (SMILES) | IC50 [1] | IC50 [2] | IC50 [3] | IC50 [4] | IC50 [5] | IC50 [7] | IC50 [8] | IC50 [10] | IC50 [11] | inhibition at 0.1 µg/mL [12] | inhibition at 10 µg/mL [13] | IC50 [14] | IC50 [15] | IC50 [16] | IC50 [17] | inhibition at 100 µg/mL [18] | inhibition at 1 µg/mL [19] | IC50 [20] | IC50 [21] | IC50 [22] | further results
1 | COc1ccc(/C(=C\c2ccc(OC)c(OC)c2)CN2CCCC[C@@H]2C)cc1 | > 20 µM | > 20 µM | > 20 µM | > 20 µM | > 20 µM | > 20 µM | > 20 µM | > 20 µM | > 20 µM | 22% | 43% | > 20 µM | > 20 µM | > 20 µM | > 20 µM | 100% | 68% | > 20 µM | > 20 µM | > 20 µM | IC50 [6]: > 20 µM; IC50 [9]: > 20 µM
2 | COc1ccc2c(CN3CCCC[C@@H]3C)cc3cc(OC)c(OC)cc3c2c1 | 10.2 µM | 7.82 µM | 11.7 µM | 8.96 µM | 12.3 µM | 8.12 µM | 10.1 µM | 15 µM | > 20 µM | 17% | 100% | 11.2 µM | 7.61 µM | 9.08 µM | 9.68 µM | 100% | 42% | > 20 µM | 7.38 µM | 7.2 µM | IC50 [6]: 8.12 µM; IC50 [9]: 15.5 µM
3 | COc1ccc(/C=C(/CN2CCCC[C@@H]2C)c2ccc(O)cc2)cc1OC | > 20 µM | > 20 µM | > 20 µM | > 20 µM | > 20 µM | > 20 µM | > 20 µM | > 20 µM | > 20 µM | 31% | 42% | > 20 µM | > 20 µM | > 20 µM | > 20 µM | 100% | 53% | > 20 µM | > 20 µM | > 20 µM | IC50 [6]: > 20 µM; IC50 [9]: > 20 µM
4 | COc1ccc(/C(=C\c2ccc(OC)c(OC)c2)CN2CCCC[C@H]2C)cc1 | > 20 µM | > 20 µM | > 20 µM | > 20 µM | > 20 µM | > 20 µM | > 20 µM | > 20 µM | > 20 µM | 36% | 62% | > 20 µM | > 20 µM | > 20 µM | > 20 µM | 100% | 59% | > 20 µM | > 20 µM | > 20 µM | IC50 [6]: > 20 µM; IC50 [9]: > 20 µM
5 | COc1ccc(/C=C(/CN2CCCC[C@H]2C)c2ccc(O)cc2)cc1OC | > 20 µM | > 20 µM | > 20 µM | > 20 µM | > 20 µM | > 20 µM | > 20 µM | > 20 µM | > 20 µM |  | 65% | > 20 µM | > 20 µM | > 20 µM | > 20 µM | 100% | 43% | > 20 µM | > 20 µM | > 20 µM | IC50 [6]: > 20 µM; IC50 [9]: > 20 µM
6 | COc1ccc2c(CN(C)C)cc3cc(OC)c(OC)cc3c2c1 | 7.38 µM | 8.27 µM | 16.8 µM | 7.1 µM | 17.1 µM | 5.37 µM | 9.1 µM | 17.3 µM | 16.6 µM | 7% | 100% | 17 µM | 3.39 µM | 15.7 µM | 7.88 µM |  | 22% | > 20 µM | 4.16 µM | 6.75 µM | IC50 [23]: 18.6 µM
7 | COc1ccc2c(CN3CCCC[C@H]3C)cc3cc(OC)c(OC)cc3c2c1 | 10.9 µM | 8.33 µM | 8.46 µM | 10.1 µM | 14 µM | 8.09 µM | 9.04 µM | 15 µM | 15.5 µM | 29% | 100% | 12 µM | 8.1 µM | 12 µM | 9.51 µM |  | 48% | > 20 µM | 7.27 µM | 7.65 µM | IC50 [6]: 7.27 µM; IC50 [9]: 17.1 µM
8 | COc1cc2cc(CN3CCCC[C@@H]3C)c3ccc(O)cc3c2cc1OC | 13.7 µM | 8.41 µM | 11.8 µM | 11.2 µM | 15.4 µM | 13.8 µM | 14.1 µM | > 20 µM | 18.2 µM | 35% | 74% | 16.6 µM | 9.09 µM | 13.5 µM | 8.31 µM | 100% | 58% | 18.2 µM | 8 µM | 9.8 µM | IC50 [6]: 8.33 µM; IC50 [9]: 14.8 µM
9 | COc1cc2cc(CN3CCCC[C@H]3C)c3ccc(O)cc3c2cc1OC | 11.6 µM | 7.97 µM |  | 9.38 µM | 13.4 µM | 20 µM |  | > 20 µM |  | 18% | 85% | 15.2 µM | 8.1 µM |  | 6.04 µM | 100% | 47% |  |  | 8.4 µM | 
10 | COc1ccc2ccc3cc(OC)c(OC)cc3c2c1 | > 20 µM | > 20 µM | > 20 µM | > 20 µM | > 20 µM | > 20 µM | > 20 µM | > 20 µM | > 20 µM |  | 42% | > 20 µM | 17.5 µM | > 20 µM | > 20 µM | 83% |  | > 20 µM | > 20 µM | > 20 µM | IC50 [23]: > 20 µM
11 | COc1ccc2c3c(c4cc(OC)c(OC)cc4c2c1)C[C@H]1CCCCN1C3 [CRYPTOPLEURINE] | 0.003 µM | 0.003 µM | 0.003 µM | 0.003 µM | 0.01 µM | 0.003 µM | 0.003 µM | 0.003 µM | 0.003 µM |  |  | 0.003 µM |  | 0.002 µM | 0.004 µM |  |  | 0.006 µM | 0.002 µM |  | IC50 [23]: 0.003 µM
